# Sampled rows, rich in hits. Any-hit rate of the full collection: about 2.6%.
# SKN-1 inh – suppressors of acrylamide-induced Pgst-4::GFP reporter in worms, primary screen, SKN-1 inhibitor project, whole organism, uHTS, GFP/RFP fluorescence ratio, strain VP596 | inhibition, % at 21.8 µM | C. elegans VP596 Pgst-4::GFP/RFP ratio, 24 h | 0.49% of 360,000 active;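 active = interference check ratio from 0.5 to 1.5 plus GFP to RFP signal ratio inhibition reaching or exceeding a fixed threshold, cut at about 30% in these data, passing the limit was not always enough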
# Rce1 inh – yeast Rce1p protease inhibitors, primary screen, biochemical, fluorescence, cell-free homogeneous. yeast membranes, quenched prenylated peptide cleavage fluorescence. AID 2563, 2010. calls only. CAAX prenyl protease 2 (Saccharomyces cerevisiae (strain ATCC 204508 / S288c)), Q03530. 0.27% of 290,000 active;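 active = fall in fluorescence gain of 50% or more versus controls, with final raw signal at or below 3038400; inconclusive = same 50% fall but final raw signal above 3038400; inactive = fall in fluorescence gain under 50%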;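 note: plate controls were neutral control wells for no effect and wells lacking membranes for full effect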
# Target sequence (Q03530 whole entry, looked up): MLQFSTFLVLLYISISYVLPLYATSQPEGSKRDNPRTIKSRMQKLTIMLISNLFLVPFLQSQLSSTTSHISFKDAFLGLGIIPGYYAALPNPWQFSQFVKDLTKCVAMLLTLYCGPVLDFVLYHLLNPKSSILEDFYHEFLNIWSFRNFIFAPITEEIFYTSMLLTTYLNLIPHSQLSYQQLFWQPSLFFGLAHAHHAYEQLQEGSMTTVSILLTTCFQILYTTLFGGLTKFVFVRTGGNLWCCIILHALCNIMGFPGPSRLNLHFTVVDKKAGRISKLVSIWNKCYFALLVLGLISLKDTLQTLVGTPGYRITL
# Rin1 Abl inh – inhibitors of Rin1-Abl protein binding, primary screen, biochemical, TR-FRET; Tyrosine-protein kinase ABL1 (Homo sapiens) + Ras and Rab interactor 1 (Homo sapiens), …; inhibition, % at 7.35 µM; 0.4% of 360,000 active; AID 588664, 2011; in the data active = inhibition above about 5%, passing the limit was not always enough
# T cell modulator – modulators of CD8 T cell-vesicle binding, primary screen, mouse 2C CD8+ T cells, flow cytometry; 2C CD8+ T cell-vesicle binding; active compounds read low; response (vesicle binding), % at 7 µM; 0.068% of 330,000 active;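 active = response, share of CD8 T cells binding vesicles, and their 90th percentile fluorescence all below set limits, cut at about 80% in these data, passing the limit was not always enough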;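 note: values below 100% mean blocked vesicle binding to the CD8+ T cells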
#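 Incubation: binding step 1.5 h, 37 °C, antibody labelling 20 min, ice; system: murine 2C transgenic CD8+ T lymphocytes; technique: cytometric PE anti-B7-1 and Alexa647 anti-CD8 signals after 1% paraformaldehyde fixation; also added: QL9-charged Drosophila Ld/ICAM-1/B7-1 vesicles; control set: naked versus QL9-loaded vesicles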
# GRK2 aptamer HTS – compounds blocking aptamer binding on GRK2 – biochemical, human GRK2, bead flow cytometry, HTS, primary screen | FAM-aptamer displacement from GRK2 | inhibition of aptamer binding, % at 10 µM | 0.59% of 330,000 active;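 active = inhibition of aptamer binding above 40%, roughly 3 SD of noise, on plates passing a quality check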;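 note: median bead fluorescence of bound FAM aptamer so fluorescent compounds give negative values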
# Myeloid diff MLP – induction of myeloid progenitor differentiation, primary screen, cell-based, flow cytometry, MLPCN library | ER-HoxA9 myeloid progenitors, lysozyme-GFP differentiation | calls only at 10 µM | 1% of 360,000 active | AID 624256, 2012;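 active = normalized GFP-positive differentiation at or above the plate's own cutoff, the solvent-only control mean plus 3 SD; inconclusive = no clear call, values can overlap the other calls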;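 note: cells exposed to compound for four days before flow analysis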
# An asterisk follows results filed as active; i = inactive; ? = inconclusive; . = no result given; + = active, no number.
SMILES,SKN-1 inh,Rce1 inh,Rin1 Abl inh,T cell modulator,GRK2 aptamer HTS,Myeloid diff MLP
CCOC(=O)CNS(=O)(=O)c1ccc(S(=O)(=O)NC2CC2)cc1,16,i,-2,722,0,i
CN=C1NC(C)(C)C2CCC(C)(CC2)S1,-1,.,2,.,.,+
COc1ccc(/C=C2\C(=O)NCC(=O)N2C)cc1,0,i,1,170,0,+
c1ccc(-c2c[n+]3c(n2-c2ccccc2)CCC3)cc1,-10,i,-5,330,0,+
C/C(=N\OCc1ccc(C#N)cc1)c1cc2ccccc2o1,54*,.,0,0,1,i
CCCCCOc1ccc(CSc2n[nH]c(C)n2)cc1,2,i,1,175,2,i
O=C(Nc1ccc(Oc2ccccc2)cc1)N[C@@H](Cc1ccccc1)C(=O)O,-1,i,1,265,3,i
CN(C)CCCN(C(=O)c1ccc(Br)s1)c1nc2cc3c(cc2s1)OCCO3,11,i,1,186,0,i
CCOc1ncccc1C(=O)OCC(=O)NC1CCCCC1,12,.,2,540,2,i
Cc1ccc2cccc(NC(=S)NC(=O)c3ccnn3C)c2n1,-20,.,3,323,1,+
O=C(Nc1ccc([N+](=O)[O-])cc1)c1ccccc1,37*,.,-1,146,0,i
CC[n+]1c(/C=C/c2ccc(N(C)C)cc2)ccc2ccccc21,82,i,-34,521,0,.
COc1ccccc1NC(=O)CSc1nnnn1-c1ccccc1OC,-12,i,0,333,0,i
O=C(/C=C/c1ccncc1)c1cc(Cl)ccc1O,23,i,1,630,0,+
Cc1cc(NC(=O)COC(=O)c2nccnc2N)n(-c2ccccc2)n1,-6,+,-4,544,2,.
O=C(/C=C/Nc1ccc(F)c(F)c1)c1cccs1,44*,i,4,277,2,i
CCc1ccc(C(=O)OCC(=O)N(CCOC)c2c(N)n(Cc3ccccc3)c(=O)[nH]c2=O)cc1,-4,i,-1,460,2,i
O=C(c1ccccc1O)N1CCOCC1,-13,i,1,251,0,i
CCCCCc1ccc(-c2ccc(/C=C/C(N)=O)cc2)nc1,4,i,6,329,4,+
O=c1[nH]c(=S)[nH]cc1Oc1ccc(Br)cc1Br,5,.,0,.,.,i
CCOC(=O)CCCCCC(=O)Nc1ccc2c(c1)C(=O)N([C@@H](C)CO)C[C@@H](C)[C@H](CN(C)C(=O)c1ccncc1)OCCCC[C@H](C)O2,2,.,5,.,.,i
CC(=O)Nc1ccc(S(=O)(=O)N(C)CC(=O)N/N=C/c2cccs2)cc1,-4,i,-1,416,0,i
COc1ccc(OC)c(CN2CCN(C(=O)c3ccc(C)c(S(=O)(=O)Nc4ccccc4OC)c3)CC2)c1,5,.,1,.,.,i
O=C(/C(=N/N=C/c1ccc(O)c(O)c1O)c1ccccc1)c1ccccc1,3,i,12*,245,1,i
Cc1cc(C)cc(C(=O)Nc2ccncc2)c1,-12,i,-2,289,0,i
SMILES,SKN-1 inh,Rce1 inh,Rin1 Abl inh,T cell modulator,GRK2 aptamer HTS,Myeloid diff MLP
C#CCNC(=O)C1=C[C@@H](C2CCCCC2)C[C@@H](OCc2ccc(CO)cc2)O1,-1,+,1,.,.,i
O=c1c2ccccc2oc2ccc(-c3ccc4[nH]ccc4c3)cc12,62*,i,6,270,3,i
COc1c(S(=O)(=O)N2CCCCC2)ccc2c(S(=O)(=O)N3CCCCC3)cccc12,-6,.,2,157,0,i
COC(=O)c1c(-c2ccc(OC)cc2)sc2ccccc12,.,.,.,346,0,.
COc1ccc2cc(-c3ccn[nH]3)ccc2c1,29,i,0,187,3,+
Cc1ccc(S(=O)(=O)N2[C@@H](c3ccc(Cl)cc3)C(C(=O)O)=C[C@H]2CC2CCCC2)cc1,0,.,-2,298,4,+
CC(=O)Nc1ccc(S(=O)(=O)N(C)CC(=O)NNC(=O)c2cccs2)cc1,42*,.,2,151,4,i
CCc1nc(NCc2ccccc2)c(C#N)c2c1CCCC2,8,i,2,492,1,i
O=C(NC(NC(=S)N1CCOCC1)C(Cl)(Cl)Cl)c1ccc(Cl)cc1 (centres undefined),6,i,1,228,0,+
Cc1[nH]c2ccccc2c1CCNC(=O)c1ccc2c(c1[N+](=O)[O-])C(=O)c1ccccc1C2=O,33,i,2,123,0,+
Cc1cccc(N/C=C/C(=O)c2cccs2)c1C,44*,i,-3,155,0,i
NC(=NCc1ccccc1)C(N=Nc1ccccc1)C(=O)NCc1ccccc1 (centres undefined),6,.,4,.,.,i
COc1ccc(N2CCN(C(=O)CCc3ccccc3)CC2)cc1,-7,i,-2,237,3,i
CN(C)c1ccc(C=c2c3ccccc3n3c2cc(-c2ccccc2)[n+]3C)cc1,83,.,-18,.,.,?
Cc1ccc(C)c(NCCCCC(=O)O)c1,4,.,-1,.,.,i
COc1cccc(-c2c(C(=O)N/N=C/c3sccc3C)nnn2-c2nonc2N)c1,-2,+,-3,464,1,i
CC(=O)c1ccc(N(CC(=O)NC2CCCC2)C(=O)c2ccc(C)s2)cc1,-7,i,1,208,2,i
Cc1nc(-n2nnc3cc(C)c(C)cc32)c2c3c(sc2n1)CCCC3,13,i,-2,539,5,+
C=CCN1C(=O)/C(=C/c2cccs2)S/C1=N\S(=O)(=O)c1ccc(F)cc1,11,i,1,87,0,+
O=C(O)c1ccccc1C(=O)Nc1ccc(Oc2ccc3ccccc3c2)cc1,14,i,0,235,0,+
CCN(CC)c1ccc2c(Cl)c(Br)c(=O)oc2c1,-27,i,-3,739,2,+
